Results as given in ChEMBL document CHEMBL1132232, “7alpha-Iodo and 7alpha-fluoro steroids as androgen receptor-mediated imaging agents” (J Med Chem, 1999).

Columns and labels:
Rattus norvegicus [1] = test: Distribution of tissue Radioactivity following subcutaneous injection of […] of 5-alpha-DHT 15 min before the administration of the [125I]- tracer castrated male rat liver at 1 hour time; type: ADME, organism-based; conditions: in vivo, sc
Method in brief: (§1)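 Castrated male Sprague–Dawley rats, about 250 g, received 5α-DHT subcutaneously in propylene glycol/saline (3:2) 15 min before a tail-vein 125I tracer (5.4 μCi, 2.4 pmol, in ethanol/saline 1:4). There were 5–6 rats per group. At 1 h, rats were ether-anesthetized and exsanguinated. Tissues were weighed and counted as % injected dose/g, plus the prostate/blood ratio.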

Rattus norvegicus [2] = test: Distribution of tissue Radioactivity following Intravenous injection into castrated male rat thyroid at 4 hours time; type: ADME, organism-based, Thyroid gland; conditions: in vivo
Method in brief: (§2)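 Male Sprague–Dawley rats, about 250 g, were castrated and injected the next day via the tail vein with 5.4 μCi (2.4 pmol) of 125I tracer in ethanol/saline (1:4). There were 5–6 rats per group. At 0.5, 1, 2 or 4 h, rats were ether-anesthetized and killed by exsanguination. Tissues were dissected, weighed and counted, giving % injected dose/g and prostate/blood ratios.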

Rattus norvegicus [3] = test: Distribution of tissue Radioactivity following subcutaneous injection of […] of 5-alpha-DHT 15 min before the administration of the [125I]- tracer castrated male rat lung at 1 hour time; type: ADME, organism-based; conditions: in vivo, sc; method in brief: as §1
Rattus norvegicus [4] = test: Distribution of tissue Radioactivity following Intravenous injection into castrated male rat kidney at 4 hours time; type: ADME, organism-based; conditions: in vivo; method in brief: as §2
Rattus norvegicus [5] = test: Distribution of tissue Radioactivity following Intravenous injection into castrated male rat kidney at 2 hours time; type: ADME, organism-based; conditions: in vivo; method in brief: as §2
Rattus norvegicus [6] = test: Distribution of tissue Radioactivity following Intravenous injection into castrated male rat fat at 0.5 hours time; type: ADME, organism-based, Adipose tissue; conditions: in vivo; method in brief: as §2
Rattus norvegicus [7] = test: Distribution of tissue Radioactivity following subcutaneous injection of […] of 5-alpha-DHT 15 min before the administration of the [125I]- tracer castrated male rat spleen at 1 hour time; type: ADME, organism-based; conditions: in vivo, sc; method in brief: as §1
Rattus norvegicus [8] = test: Distribution of tissue Radioactivity following Intravenous injection into castrated male rat prostate at 4 hours time; type: ADME, organism-based, Prostate gland; conditions: in vivo; method in brief: as §2
Rattus norvegicus [9] = test: Distribution of tissue Radioactivity following subcutaneous injection of […] of 5-alpha-DHT 15 min before the administration of the [125I]- tracer castrated male rat kidney at 1 hour time; type: ADME, organism-based; conditions: in vivo, sc; method in brief: as §1
Rattus norvegicus [10] = test: Distribution of tissue Radioactivity following subcutaneous injection of […] of 5-alpha-DHT 15 min before the administration of the [125I]- tracer castrated male rat prostate/blood at 1 hour time; type: ADME, organism-based; conditions: in vivo, sc; method in brief: as §1
Rattus norvegicus [11] = test: Distribution of tissue Radioactivity following Intravenous injection into castrated male rat prostate/blood at 1 hours time; type: ADME, organism-based; conditions: other tissue; method in brief: as §2
Rattus norvegicus [12] = test: Distribution of tissue Radioactivity following Intravenous injection into castrated male rat prostate at 2 hours time; type: ADME, organism-based, Prostate gland; conditions: in vivo; method in brief: as §2
Rattus norvegicus [13] = test: Distribution of tissue Radioactivity following Intravenous injection into castrated male rat blood at 0.5 hours time; type: ADME, organism-based; conditions: in vivo; method in brief: as §2
Rattus norvegicus [14] = test: Distribution of tissue Radioactivity following Intravenous injection into castrated male rat spleen at 0.5 hours time; type: ADME, organism-based; conditions: in vivo; method in brief: as §2
Rattus norvegicus [15] = test: Distribution of tissue radioactivity following subcutaneous injection of […] of 5-alpha-DHT 15 min before the administration of the [125I] tracer castrated male rat prostate 1 hour time; type: ADME, organism-based, Prostate gland; conditions: in vivo, sc
Rattus norvegicus [16] = test: Distribution of tissue Radioactivity following Intravenous injection into castrated male rat thyroid at 2 hours time; type: ADME, organism-based, Thyroid gland; conditions: in vivo; method in brief: as §2
Rattus norvegicus [17] = test: Distribution of tissue Radioactivity following Intravenous injection into castrated male rat muscle at 2 hours time; type: ADME, organism-based; conditions: in vivo; method in brief: as §2
Rattus norvegicus [18] = test: Distribution of tissue Radioactivity following Intravenous injection into castrated male rat lung at 4 hours time; type: ADME, organism-based; conditions: in vivo; method in brief: as §2
Rattus norvegicus [19] = test: Distribution of tissue Radioactivity following subcutaneous injection of […] of 5-alpha-DHT 15 min before the administration of the [125I]- tracer castrated male rat muscle at 1 hour time; type: ADME, organism-based; conditions: in vivo, sc; method in brief: as §1
Rattus norvegicus [20] = test: Distribution of tissue Radioactivity following Intravenous injection into castrated male rat muscle at 0.5 hours time; type: ADME, organism-based; conditions: in vivo; method in brief: as §2
Rattus norvegicus [21] = test: Distribution of tissue Radioactivity following Intravenous injection into castrated male rat prostate at 1 hours time; type: ADME, organism-based, Prostate gland; conditions: in vivo; method in brief: as §2
Rattus norvegicus [22] = test: Distribution of tissue Radioactivity following Intravenous injection into castrated male rat fat at 4 hours time; type: ADME, organism-based, Adipose tissue; conditions: in vivo; method in brief: as §2
[23] = target: T1, Androgen receptor (Homo sapiens) (UniProt P10275); conditions: CV-1
T1 sequence (whole entry): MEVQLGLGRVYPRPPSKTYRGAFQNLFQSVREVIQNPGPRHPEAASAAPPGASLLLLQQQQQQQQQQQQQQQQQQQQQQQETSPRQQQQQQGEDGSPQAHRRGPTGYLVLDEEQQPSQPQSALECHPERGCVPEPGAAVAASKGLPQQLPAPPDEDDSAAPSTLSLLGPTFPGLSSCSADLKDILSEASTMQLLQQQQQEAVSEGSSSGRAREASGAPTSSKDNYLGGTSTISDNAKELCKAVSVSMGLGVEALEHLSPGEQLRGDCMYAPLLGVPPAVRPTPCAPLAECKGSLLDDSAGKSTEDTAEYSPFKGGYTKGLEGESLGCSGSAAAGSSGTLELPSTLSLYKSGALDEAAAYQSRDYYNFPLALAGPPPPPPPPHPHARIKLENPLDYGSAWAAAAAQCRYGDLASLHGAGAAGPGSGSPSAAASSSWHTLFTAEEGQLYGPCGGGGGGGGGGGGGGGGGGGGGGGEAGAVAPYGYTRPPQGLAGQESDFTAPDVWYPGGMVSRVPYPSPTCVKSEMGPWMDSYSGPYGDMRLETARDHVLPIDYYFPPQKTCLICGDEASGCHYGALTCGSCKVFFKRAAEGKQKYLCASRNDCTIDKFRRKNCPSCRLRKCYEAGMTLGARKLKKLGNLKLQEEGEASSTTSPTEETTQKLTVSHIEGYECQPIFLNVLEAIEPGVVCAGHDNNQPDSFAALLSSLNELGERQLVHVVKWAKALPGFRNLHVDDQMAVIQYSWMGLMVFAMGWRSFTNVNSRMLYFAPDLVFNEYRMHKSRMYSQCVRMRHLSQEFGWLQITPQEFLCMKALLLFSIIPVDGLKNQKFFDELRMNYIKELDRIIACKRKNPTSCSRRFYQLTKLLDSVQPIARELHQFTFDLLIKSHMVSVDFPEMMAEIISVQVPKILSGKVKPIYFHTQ

Rattus norvegicus [24] = test: Distribution of tissue Radioactivity following Intravenous injection into castrated male rat liver at 4 hours time; type: ADME, organism-based; conditions: in vivo; method in brief: as §2
Rattus norvegicus [25] = test: Distribution of tissue Radioactivity following Intravenous injection into castrated male rat muscle at 4 hours time; type: ADME, organism-based; conditions: in vivo; method in brief: as §2

Compound `C[C@]12CCC(=O)CC1C[C@@H](I)[C@@H]1[C@@H]2CC[C@@]2(C)[C@H]1CC[C@]2(C)O` (stereo not given in full) has a Dose/g (Rattus norvegicus [1]) of 0.36%, a Biodistribution (Rattus norvegicus [2]) of 9.7% and a Dose/g (Rattus norvegicus [3]) of 0.28%. The Biodistribution (Rattus norvegicus [4]) was 0.23%, the Dose/g (Rattus norvegicus [5]) was 0.25% and the Biodistribution (Rattus norvegicus [6]) was 0.2%. The Dose/g (Rattus norvegicus [7]) was 0.18%, the Biodistribution (Rattus norvegicus [8]) was 0.44% and the Biodistribution (Rattus norvegicus [9]) was 0.3%. For the same compound, the Dose/g (Rattus norvegicus [10]) was 0.66%, the Biodistribution (Rattus norvegicus [11]) was 1.17% and the Dose/g (Rattus norvegicus [12]) was 0.44%. For the same compound, the Dose/g (Rattus norvegicus [13]) was 0.3%, the Dose/g (Rattus norvegicus [14]) was 0.13% and the Biodistribution (Rattus norvegicus [15]) was 0.23%. For the same compound, the Dose/g (Rattus norvegicus [16]) was 3.55%, the Dose/g (Rattus norvegicus [17]) was 0.07% and the Dose/g (Rattus norvegicus [18]) was 0.28%. For the same compound, the Biodistribution (Rattus norvegicus [19]) was 0.08%, the Biodistribution (Rattus norvegicus [20]) was 0.06% and the Dose/g (Rattus norvegicus [21]) was 0.39%. The Biodistribution (Rattus norvegicus [22]) was 0.17%, the RSA [23] was 28 and the Dose/g (Rattus norvegicus [24]) was 0.24%. It also gave a Biodistribution (Rattus norvegicus [25]) of 0.07%.
